Converted amounts (≈) assume the structure as drawn.

Data set [1] in a line: Clearance in rat at 10 mg/kg, iv. It counts as ADME, organism-based. The arrangement: dose 10 mg/kg, route intravenous. The following applies: in vivo. The method in brief:
(§1)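 Intravenous pharmacokinetics of the acid: rat and dog dosed at 10 mg/kg, monkey at 15 mg/kg. AUC (ng h/mL), clearance (mL/min/kg) and Vss (mL/kg) derived from plasma levels.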

The nature of data set [2]: Clearance in monkey at 15 mg/kg, iv. The note with it: cynomolgus monkey, in vivo.
Data set [3] in a line: Apparent permeability across human Caco2 cells. It counts as ADME, cell-based. The note with it: Caco-2.
Data set [4] has as its target T1, Integrin alpha-4/beta-1 (Homo sapiens, UniProt P05556+P13612). In words: Inhibition of human VCAM1 binding to integrin alpha4beta1 receptor in human Ramos cells labeled with Calcein AM relative to RO0270608. In kind it is cell-based. An outline of the steps:
(§2)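 Serially diluted compound tested for blocking adhesion of Calcein AM-labelled cells to recombinant human counter-ligand: RAMOS cells on VCAM-1 (α4β1) and RPMI 8866 cells on MAdCAM-1 (α4β7). Cells activated beforehand in Mn2+-containing binding buffer for maximal activation. IC50 taken from fluorescence; RO0270608 run on every plate, and relative potency expressed as fold versus this control because cell activity drifted with passage.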

Data set [5] is described as follows: AUC in rat at 10 mg/kg, iv. In kind it is ADME, organism-based. The arrangement: dose 10 mg/kg, route intravenous. The following applies: plasma. The method in brief: as §1
A further data set concerns the target T2, Integrin alpha-4/beta-7 (Homo sapiens, UniProt P13612+P26010).
T2 sequence (P13612 whole entry): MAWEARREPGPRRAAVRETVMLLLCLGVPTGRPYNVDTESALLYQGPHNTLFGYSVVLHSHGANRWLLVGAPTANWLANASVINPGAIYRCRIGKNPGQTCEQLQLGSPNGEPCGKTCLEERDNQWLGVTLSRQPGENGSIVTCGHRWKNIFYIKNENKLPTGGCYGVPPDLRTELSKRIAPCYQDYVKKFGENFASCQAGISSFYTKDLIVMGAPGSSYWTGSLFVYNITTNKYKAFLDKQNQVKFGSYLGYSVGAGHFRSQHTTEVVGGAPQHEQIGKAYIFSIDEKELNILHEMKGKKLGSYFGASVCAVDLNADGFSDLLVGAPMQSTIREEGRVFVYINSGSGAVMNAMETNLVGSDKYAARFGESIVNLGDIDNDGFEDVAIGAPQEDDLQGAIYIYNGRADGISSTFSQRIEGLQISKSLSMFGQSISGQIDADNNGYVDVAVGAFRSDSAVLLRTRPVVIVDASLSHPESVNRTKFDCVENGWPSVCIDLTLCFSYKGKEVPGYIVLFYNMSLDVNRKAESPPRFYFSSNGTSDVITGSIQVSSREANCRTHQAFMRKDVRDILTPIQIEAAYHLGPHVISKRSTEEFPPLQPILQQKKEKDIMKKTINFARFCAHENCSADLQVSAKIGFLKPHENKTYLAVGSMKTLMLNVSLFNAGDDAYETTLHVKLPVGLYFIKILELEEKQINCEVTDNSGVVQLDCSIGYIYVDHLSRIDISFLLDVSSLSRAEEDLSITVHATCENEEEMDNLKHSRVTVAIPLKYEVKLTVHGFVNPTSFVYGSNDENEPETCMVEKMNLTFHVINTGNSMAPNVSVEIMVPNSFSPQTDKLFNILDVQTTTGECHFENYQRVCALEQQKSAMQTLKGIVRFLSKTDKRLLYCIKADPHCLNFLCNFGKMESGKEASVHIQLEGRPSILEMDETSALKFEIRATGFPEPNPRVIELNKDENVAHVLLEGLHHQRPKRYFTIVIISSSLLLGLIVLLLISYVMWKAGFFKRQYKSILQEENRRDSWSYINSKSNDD
T2 sequence (P26010 whole entry): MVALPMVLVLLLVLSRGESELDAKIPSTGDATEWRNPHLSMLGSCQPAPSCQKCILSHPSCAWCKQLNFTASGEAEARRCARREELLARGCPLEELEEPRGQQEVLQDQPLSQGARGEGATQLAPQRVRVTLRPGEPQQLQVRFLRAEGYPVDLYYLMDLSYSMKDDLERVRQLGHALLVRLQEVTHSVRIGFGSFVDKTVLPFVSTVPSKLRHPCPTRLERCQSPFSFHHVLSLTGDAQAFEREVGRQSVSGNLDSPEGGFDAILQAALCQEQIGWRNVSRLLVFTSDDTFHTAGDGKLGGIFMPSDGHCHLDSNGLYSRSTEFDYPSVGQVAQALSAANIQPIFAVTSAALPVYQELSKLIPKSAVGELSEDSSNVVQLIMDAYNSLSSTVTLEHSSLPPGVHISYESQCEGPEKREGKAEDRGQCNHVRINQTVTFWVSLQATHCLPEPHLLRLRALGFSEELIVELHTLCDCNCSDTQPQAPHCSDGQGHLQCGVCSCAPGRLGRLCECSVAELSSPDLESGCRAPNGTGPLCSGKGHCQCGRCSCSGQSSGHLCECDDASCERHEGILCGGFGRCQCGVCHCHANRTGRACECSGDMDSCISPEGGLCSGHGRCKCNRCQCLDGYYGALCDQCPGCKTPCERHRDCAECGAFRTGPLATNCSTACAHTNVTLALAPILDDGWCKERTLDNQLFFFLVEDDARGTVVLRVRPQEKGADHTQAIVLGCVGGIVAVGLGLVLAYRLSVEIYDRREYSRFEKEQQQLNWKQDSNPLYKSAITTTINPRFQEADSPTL
Briefly: Inhibition of human MAdCAM1 binding to integrin alpha4beta7 receptor in human RPMI 8866 cells labeled with Calcein AM. In kind it is cell-based. The method in brief:
as §2

Data set [6] can be described thus: Clearance in dog at 10 mg/kg, iv. In kind it is ADME, organism-based, Canis lupus familiaris. More on the design: dose 10 mg/kg, route intravenous. The following applies: in vivo. An outline of the steps:
as §1

For data set [7], the target named is T1, Integrin alpha-4/beta-1. In words: Inhibition of human VCAM1 binding to integrin alpha4beta1 receptor in human Ramos cells labeled with Calcein AM. It counts as cell-based. An outline of the steps: as §2
Data set [8] has as its target Integrin alpha-4/beta-7 (Homo sapiens) (UniProt P13612+P26010). In words: Inhibition of human MAdCAM1 binding to integrin alpha4beta7 receptor in human RPMI 8866 cells labeled with Calcein AM relative to RO0270608. It counts as cell-based. The method in brief:
as §2

Data set [9] can be described thus: AUC in dog at 10 mg/kg, iv. It counts as ADME, organism-based, Canis lupus familiaris. The arrangement: dose 10 mg/kg, route intravenous. The note with it: plasma. An outline of the steps:
as §1

A short description of data set [10]: AUC in monkey at 15 mg/kg, iv. The following applies: cynomolgus monkey, plasma.
A short description of data set [11]: Solubility in water. In kind it is physicochemical.
A short description of data set [12]: Oral bioavailability in dog. It counts as ADME, organism-based, Canis lupus familiaris. The following applies: in vivo.
A further data set concerns the target hERG (KCNH2) (Homo sapiens, UniProt Q12809). Briefly: Inhibition of human ERG.
Data set [13] in a line: Solubility in simulated gastric fluid at pH 2.0. It counts as physicochemical. The note with it: simulated gi fluid, BLD = below limit of detection.
Data set [14] is described as follows: Oral bioavailability in rat. It counts as ADME, organism-based. The following applies: in vivo.
Data set [15] can be described thus: Stability in simulated intestinal fluid at pH 7.5 assessed as half life. It counts as physicochemical. The following applies: simulated gi fluid.

T1 sequence (P05556 whole entry, one chain of several): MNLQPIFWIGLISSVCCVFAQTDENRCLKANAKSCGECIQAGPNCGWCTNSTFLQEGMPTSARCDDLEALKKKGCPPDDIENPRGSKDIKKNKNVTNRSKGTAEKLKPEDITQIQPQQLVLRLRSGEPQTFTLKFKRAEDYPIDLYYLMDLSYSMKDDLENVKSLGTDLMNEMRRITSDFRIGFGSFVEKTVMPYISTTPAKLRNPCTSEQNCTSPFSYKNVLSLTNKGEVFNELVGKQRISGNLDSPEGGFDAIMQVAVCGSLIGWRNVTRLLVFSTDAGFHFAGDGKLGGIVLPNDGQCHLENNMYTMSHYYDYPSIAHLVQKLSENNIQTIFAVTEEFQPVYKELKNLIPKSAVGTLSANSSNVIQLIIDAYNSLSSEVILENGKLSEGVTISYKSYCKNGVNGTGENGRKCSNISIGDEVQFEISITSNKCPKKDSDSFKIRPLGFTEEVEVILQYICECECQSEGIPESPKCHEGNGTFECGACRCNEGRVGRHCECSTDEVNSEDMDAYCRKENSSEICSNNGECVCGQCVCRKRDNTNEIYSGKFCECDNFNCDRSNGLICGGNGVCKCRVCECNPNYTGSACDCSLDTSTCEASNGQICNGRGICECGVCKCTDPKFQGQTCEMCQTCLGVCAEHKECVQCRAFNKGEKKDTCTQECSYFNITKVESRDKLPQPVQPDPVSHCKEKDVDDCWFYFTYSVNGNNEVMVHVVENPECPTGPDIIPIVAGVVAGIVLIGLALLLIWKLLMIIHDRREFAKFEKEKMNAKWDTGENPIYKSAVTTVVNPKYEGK
hERG (KCNH2), sequence (Q12809 whole entry): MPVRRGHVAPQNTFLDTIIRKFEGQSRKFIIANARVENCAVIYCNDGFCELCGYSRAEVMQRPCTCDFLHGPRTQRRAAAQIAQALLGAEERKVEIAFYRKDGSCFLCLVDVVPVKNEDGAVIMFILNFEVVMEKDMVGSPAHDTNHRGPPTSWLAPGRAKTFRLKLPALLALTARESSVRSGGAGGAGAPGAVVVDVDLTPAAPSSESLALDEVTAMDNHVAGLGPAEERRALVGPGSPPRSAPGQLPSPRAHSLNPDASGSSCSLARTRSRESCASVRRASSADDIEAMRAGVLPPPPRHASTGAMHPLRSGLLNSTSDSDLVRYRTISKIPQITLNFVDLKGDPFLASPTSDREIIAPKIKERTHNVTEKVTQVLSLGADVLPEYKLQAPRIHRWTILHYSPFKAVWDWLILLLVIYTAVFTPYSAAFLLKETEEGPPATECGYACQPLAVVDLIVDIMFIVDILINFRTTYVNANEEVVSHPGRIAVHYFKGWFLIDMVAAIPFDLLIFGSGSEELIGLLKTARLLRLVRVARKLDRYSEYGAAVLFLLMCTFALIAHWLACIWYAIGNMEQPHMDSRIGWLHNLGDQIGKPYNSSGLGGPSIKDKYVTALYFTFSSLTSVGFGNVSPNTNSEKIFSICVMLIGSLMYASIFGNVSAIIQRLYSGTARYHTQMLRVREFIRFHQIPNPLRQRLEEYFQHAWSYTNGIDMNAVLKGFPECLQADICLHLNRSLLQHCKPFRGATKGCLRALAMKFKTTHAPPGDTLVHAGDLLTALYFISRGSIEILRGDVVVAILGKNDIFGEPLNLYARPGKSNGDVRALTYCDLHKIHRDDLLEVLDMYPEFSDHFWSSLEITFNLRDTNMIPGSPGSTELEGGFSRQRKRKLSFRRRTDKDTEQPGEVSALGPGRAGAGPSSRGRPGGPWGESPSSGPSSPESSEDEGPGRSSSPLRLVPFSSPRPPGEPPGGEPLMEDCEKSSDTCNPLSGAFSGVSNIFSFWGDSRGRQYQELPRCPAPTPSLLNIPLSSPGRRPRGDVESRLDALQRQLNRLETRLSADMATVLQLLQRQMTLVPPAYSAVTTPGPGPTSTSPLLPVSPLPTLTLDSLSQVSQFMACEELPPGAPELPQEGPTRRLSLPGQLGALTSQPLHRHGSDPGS

Consider `Cc1cc(C(F)(F)F)c(-c2ccc(C[C@H](NC(=O)c3c(Cl)cccc3Cl)C(=O)O)cc2)c(=O)n1C`, for which the clearance in data set [1] is 15.7 mL/min/kg; in data set [2], 3 mL/min/kg; in data set [6] it was 16.5 mL/min/kg. In addition, the Papp in data set [3] is 0.14 ×10⁻⁶ cm/s. Further, the Ratio IC50 on Integrin alpha-4/beta-1 [4] is 0.81; in [8], 6.5. The AUC in [5] was found to be 10900 ng·h/mL; in [9], 10900 ng·h/mL; in [10], 35100 ng·h/mL. Moreover, the concentration for half-maximal inhibition (IC50) at Integrin alpha-4/beta-7 is 42 nM; at Integrin alpha-4/beta-1 [7], 32 nM.
Regarding `CCOC(=O)[C@H](Cc1ccc(-c2c(C(F)(F)F)cc(C)n(C)c2=O)cc1)NC(=O)c1c(Cl)cccc1Cl`, the figures for the solubility in [11] and in [13] were 6 µg/mL (≈ 10.8 µM) and “BLD”, respectively. For the same compound, the bioavailability in data set [12] worked out at 2%; in [14], 18%. Besides, the Papp in [3] worked out at 27.1 ×10⁻⁶ cm/s. This compound showed an IC20 against hERG (KCNH2) of 2700 nM. Further, in [15], the Stability result is “Stable”.

Source of the values: ChEMBL document CHEMBL2331548, “Identification of N-acyl 4-(3-pyridonyl)phenylalanine derivatives and their orally active prodrug esters as dual acting α4β1 and α4β7 receptor antagonists” (Bioorg Med Chem Lett, 2013).
